The target of assay [1] is BRD4(2) (Homo sapiens, UniProt O60885). The assay is described as follows: HTRF bromodomain binding assay, BRD4. Background: TR-FRET usually uses a lanthanide donor and a delayed reading to cut background.
Assay [2] addresses BRD4(1) (Homo sapiens, UniProt O60885). Nature of the assay: HTRF bromodomain binding assay, BRD4.
For assay [3], the target named is BRD4 (Rattus norvegicus, UniProt A0A8I6A216). Nature of the assay: Cellular thermal shift assay. Format: cell-based. Particulars: NRCFs, 10 μmol/L, 4 h, heated from 43 to 61 °C.
In assay [4] the test system is NRCFs. The assay is described as follows: Ang II-induced cardiac fibroblast activation. The format is cell-based, rat. Particulars: immunofluorescent staining. In short, it runs like this:
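Treated neonatal rat cardiac fibroblasts fixed in 4% paraformaldehyde overnight, permeabilised with 0.1% Triton X-100 10 min, blocked in 5% BSA 20 min. Anti-α-SMA (1:300) at 4 °C overnight, then Alexa Fluor 488 goat anti-rabbit IgG (1:200) 2 h in the dark, DAPI 15 min. Imaged by laser confocal microscopy; n = 3.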

In assay [5] the test system is NRCFs. The assay is described as follows: Wound scratch migration assay. The format is cell-based, rat. Particulars: C-34 1 μmol/L or JQ1 0.2 μmol/L, Ang II 12 or 24 h.
Assay [6] relates to TGF-β1/Smad2/3 signaling pathway. The assay is described as follows: Ang II-induced TGF-β1/Smad2/3 signaling in NRCFs. The format is cell-based, rat. As to conditions: pretreatment, Western blot. The gist of the method:
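Fibroblasts from hearts of 1–3-day-old neonatal SD rats: trypsin (0.8 mg/mL, 4 °C overnight), then collagenase II (0.8 mg/mL), 2 h differential plating. Treated cells lysed in RIPA, protein by BCA, 10% SDS-PAGE, nitrocellulose, 5% nonfat milk block 2 h, primary antibodies 4 °C overnight, secondary 1:10,000 2 h, chemiluminescence, densitometry.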

Assay [7] has as its system MV4-11 and RS411 acute leukemia xenograft models. As to conditions: 5 mg/kg; cited from earlier work.

Usually IC50 stands for the concentration at which inhibition is half-maximal.

SMILES strings stand for the structures.

Consider `OCCNc1nc(-c2ccc(Cl)cc2)c2ccccc2n1` [Compound 6], for which the IC50 in assay [1] turned out to be 8.314 ± 0.016 µM.

`CC(C)(CO)Nc1nc(-c2ccc(Cl)cc2)c2ccccc2n1` [Compound 7]: in assay [1], the IC50 is 12.4 ± 1.09 µM.

For `NC(=O)CNc1nc(-c2ccc(Cl)cc2)c2ccccc2n1` [Compound 8], in assay [1], the IC50 amounted to 4.55 ± 0.658 µM. Also, in assay [1] (vs compound 5), the “fold more potent than compound 5 (BRD4(2) IC50)” value was “about 4 fold”.

As to `Clc1ccc(-c2nc(NCCc3c[nH]c4ccccc34)nc3ccccc23)cc1` [Compound 9], the IC50 in assay [1] was determined as 14.8 ± 1.17 µM.

As to `Clc1ccc(-c2nc(NCc3ccco3)nc3ccccc23)cc1` [Compound 10], the IC50 in assay [1] worked out at 13.3 ± 1.12 µM.

In assay [1], `COC(=O)c1ccc(CNc2nc(-c3ccc(Cl)cc3)c3ccccc3n2)cc1` [Compound 11] yielded an IC50 of 9.04 ± 0.956 µM.

In assay [1], `COC(=O)c1ccc(Nc2nc(-c3ccc(Cl)cc3)c3ccccc3n2)cc1` [Compound 12] returned an IC50 of 7.05 ± 0.848 µM.

On to `O=C(O)c1ccc(Nc2nc(-c3ccc(Cl)cc3)c3ccccc3n2)cc1` [Compound 13], for which the IC50 in assay [1] worked out at 3.05 ± 0.484 µM.

In assay [1], `Oc1ccc(Nc2nc(-c3ccc(Cl)cc3)c3ccccc3n2)cc1` [Compound 14] came in with an IC50 of 4.31 ± 0.18 µM. The IC50 values of the last two compounds are within 1.5-fold of each other.

The compound `Clc1ccc(-c2nc(Nc3ccccc3)nc3ccccc23)cc1` [Compound 15] displayed an IC50 in assay [1] of 10.6 ± 0.367 µM.

Compound `Cc1ccc(Nc2nc(-c3ccc(Cl)cc3)c3ccccc3n2)cc1` [Compound 16] returned an IC50 in assay [1] of 8.62 ± 0.164 µM.

Consider `CC(C)c1ccc(Nc2nc(-c3ccc(Cl)cc3)c3ccccc3n2)cc1` [Compound 17], for which the IC50 in assay [1] was found to be 12.9 ± 0.947 µM.

In assay [1], `Clc1ccc(-c2nc(Nc3ccc(Br)cc3)nc3ccccc23)cc1` [Compound 18] displayed an IC50 of 7.02 ± 0.517 µM.

On to `NS(=O)(=O)c1ccc(Nc2nc(-c3ccc(Cl)cc3)c3ccccc3n2)cc1` [Compound 19], for which the IC50 is 1.53 ± 0.185 µM in assay [1] and 3.37 ± 0.528 µM in assay [2]. Further, the “fold more active in comparison to compound 15 (BRD4(2) IC50)” value in assay [1] (vs compound 15) is given as “about 7 fold”.

`O=S(=O)(c1ccc(Nc2nc(-c3ccc(Cl)cc3)c3ccccc3n2)cc1)N1CCOCC1` [Compound 20]: the IC50 in assay [1] came to 3.88 ± 0.589 µM.

As to `NS(=O)(=O)c1cccc(Nc2nc(-c3ccc(Cl)cc3)c3ccccc3n2)c1` [Compound 21], the IC50 in assay [1] was > 20 µM.

As for `NS(=O)(=O)c1ccc(Nc2nc(-c3ccccc3Cl)c3ccccc3n2)cc1` [Compound 23], the IC50 in assay [1] amounted to 19.7 ± 1.3 µM.

In turn, `NS(=O)(=O)c1ccc(Nc2nc(-c3cccc(Cl)c3)c3ccccc3n2)cc1` [Compound 24] returned an IC50 in assay [1] of 15.1 ± 1.18 µM. The IC50 values of the last two compounds are within 1.5-fold of each other.

For the compound `Cc1ccc2nc(Nc3ccc(S(N)(=O)=O)cc3)nc(-c3ccc(Cl)cc3)c2c1` [Compound 25], the IC50 in assay [1] came out at 12.6 ± 0.307 µM. The IC50 values of the last two compounds are within 1.5-fold of each other.

For the compound `NS(=O)(=O)c1ccc(Nc2nc(-c3ccc(Br)cc3)c3ccccc3n2)cc1` [Compound 26], the IC50 in assay [1] is 1.63 ± 0.212 µM; in assay [2] it was 1.6 ± 0.205 µM.

Regarding `NS(=O)(=O)c1ccccc1Nc1nc(-c2ccc(Br)cc2)c2ccccc2n1` [Compound 27], the IC50 in assay [1] was 3.21 ± 0.206 µM.

As for `NS(=O)(=O)c1ccccc1Nc1nc(-c2ccc(F)cc2)c2ccccc2n1` [Compound 29], the IC50 amounted to 0.589 ± 0.052 µM in assay [1] and 0.615 ± 0.127 µM in assay [2].

For the compound `N#Cc1ccc(-c2nc(Nc3ccc(S(N)(=O)=O)cc3)nc3ccccc23)cc1` [Compound 30], the IC50 in assay [1] stood at 0.688 ± 0.016 µM; in assay [2], 0.588 ± 0.024 µM.

On to `NS(=O)(=O)c1ccc(Nc2nc(-c3ccc(C(F)(F)F)cc3)c3ccccc3n2)cc1` [Compound 31], for which the IC50 came out at 0.424 ± 0.038 µM in assay [1] and 0.687 ± 0.054 µM in assay [2].

The compound `NS(=O)(=O)c1ccc(Nc2nc(-c3ccccc3)c3ccccc3n2)cc1` [Compound 32, 4-((4-Phenylquinazolin-2-yl)amino)benzenesulfonamide] returned an IC50 in assay [1] of 10.3 ± 1.01 µM.

With `Cc1ccc(-c2nc(Nc3ccc(S(N)(=O)=O)cc3)nc3ccccc23)cc1` [Compound 33, 4-((4-(p-Tolyl)quinazolin-2-yl)amino)benzenesulfonamide], in assay [1], the IC50 amounted to 3.23 ± 0.089 µM.

In turn, `Cc1ccc(-c2nc(Nc3ccc(S(N)(=O)=O)cc3)nc3ccc(C)cc23)cc1` [Compound 34, 4-((6-Methyl-4-(p-tolyl)quinazolin-2-yl)amino)benzenesulfonamide] displayed a half-maximal inhibitory concentration (IC50) in assay [1] of 13.6 ± 1.13 µM.

The compound `COc1ccc(-c2nc(Nc3ccc(S(N)(=O)=O)cc3)nc3ccccc23)cc1` [Compound 35, 4-((4-(4-Methoxyphenyl)quinazolin-2-yl)amino)benzenesulfonamide] gave an IC50 in assay [1] of 8.12 ± 0.084 µM.

As for `COc1ccc(-c2nc(Nc3ccccc3S(N)(=O)=O)nc3ccccc23)cc1` [Compound 36], in assay [1], the IC50 came out at 9.91 ± 0.996 µM.

With `CNC(=O)c1ccc(-c2nc(Nc3ccc(S(N)(=O)=O)cc3)nc3ccccc23)cc1` [Compound 37], the concentration for half-maximal inhibition (IC50) in assay [1] turned out to be 3.65 ± 0.562 µM.

`COC(=O)c1ccc(-c2nc(Nc3ccc(S(N)(=O)=O)cc3)nc3ccccc23)cc1` [Compound 38] showed a half-maximal inhibitory concentration (IC50) in assay [1] of 5.17 ± 0.614 µM.

As for `COC(=O)c1ccc(-c2nc(Nc3ccccc3S(N)(=O)=O)nc3ccccc23)cc1` [Compound 39], the IC50 in assay [1] is 3.33 ± 0.522 µM.

In assay [1], `COC(=O)c1cccc(-c2nc(Nc3ccc(S(N)(=O)=O)cc3)nc3ccccc23)c1` [Compound 40] came in with an IC50 of 7.62 ± 0.882 µM.

`NS(=O)(=O)c1ccc(Nc2nc(-c3cccc4ccccc34)c3ccccc3n2)cc1` [Compound 41, 4-((4-(Naphthalen-1-yl)quinazolin-2-yl)amino)benzenesulfonamide]: the half-maximal inhibitory concentration (IC50) in assay [1] was determined as 4.76 ± 0.678 µM.

With `NS(=O)(=O)c1ccc(Nc2nc(-c3ccc(OCc4ccccc4)cc3)c3ccccc3n2)cc1` [Compound 42, 4-((4-(4-(Benzyloxy)phenyl)quinazolin-2-yl)amino)benzenesulfonamide], in assay [1], the IC50 was > 20 µM.

Consider `O=C(O)c1ccc(Nc2nc(-c3ccc(F)cc3)c3ccccc3n2)cc1` [Compound 43, 4-((4-(4-Fluorophenyl)quinazolin-2-yl)amino)benzoic acid], for which the IC50 in assay [1] was 0.925 ± 0.081 µM; in assay [2], 4.47 ± 0.361 µM.

`O=C(O)c1ccc(CNc2nc(-c3ccc(F)cc3)c3ccccc3n2)cc1` [Compound 44, 4-(((4-(4-Fluorophenyl)quinazolin-2-yl)amino)methyl)benzoic acid]: the IC50 in assay [1] is 2.07 ± 0.625 µM; in assay [2] it was 5.13 ± 0.626 µM.

`CC(C)c1ccc(Nc2nc(-c3ccc(F)cc3)c3ccccc3n2)cc1` [Compound 45] had an IC50 in assay [1] of 5.27 ± 0.367 µM.

In assay [1], `NS(=O)(=O)c1ccc(CNc2nc(-c3ccc(F)cc3)c3ccccc3n2)cc1` [Compound 46] returned an IC50 of 6.12 ± 0.258 µM.

`NS(=O)(=O)c1ccc(CCNc2nc(-c3ccc(F)cc3)c3ccccc3n2)cc1` [Compound 47] showed an IC50 in assay [1] of 18.63 ± 0.047 µM.

Take `O=S(=O)(c1ccccc1Nc1nc(-c2ccc(F)cc2)c2ccccc2n1)N1CCOCC1` [Compound 48]: the IC50 in assay [1] turned out to be 6.69 ± 0.825 µM. Compared with the last compound, the IC50 is about 2.8-fold lower.

In the case of `O=S(=O)(c1ccc(Nc2nc(-c3ccc(F)cc3)c3ccccc3n2)cc1)N1CCOCC1` [Compound 49], the IC50 in assay [1] was 1.33 ± 0.628 µM; in assay [2], 5.95 ± 0.248 µM.

For the compound `O=C(c1ccc(Nc2nc(-c3ccc(F)cc3)c3ccccc3n2)cc1)N1CCOCC1` [Compound 50], in assay [1], the concentration for half-maximal inhibition (IC50) was determined as 3.07 ± 0.584 µM.

As to `NS(=O)(=O)c1ccc(Nc2nc(Nc3ccc(Br)cc3)c3ccccc3n2)cc1` [Compound 52], the IC50 in assay [1] was found to be 9.85 ± 0.993 µM. The “fold decrease on potency vs compound 26 (BRD4(2) IC50)” value in assay [1] (vs compound 26) is given as ~6 fold.

With `Cc1sc2c(c1C)C(c1ccc(Cl)cc1)=N[C@@H](CC(=O)OC(C)(C)C)c1nnc(C)n1-2` [JQ1], the “BRD4 thermal stabilization (CETSA, Western blot)” value in assay [3] is on record as “in close accordance with that obtained for JQ1”. Also, the “α-SMA fluorescence intensity after Ang II stimulation” value in assay [4] is listed as “this effect was reversed”. In addition, the “Ang II-induced cell migration (wound scratch assay)” value in assay [5] is listed as “effectively inhibited the enhanced cell migration induced by Ang II”. Moreover, the “Ang II-induced upregulation of TGF-β1, p-Smad2 and p-Smad3” value in assay [6] is “comparable to those by JQ1 treatment”.

Consider `Cc1nnc2n1-c1sc(C#Cc3cnn(CCCC#Cc4cccc5c4CN(C4CCC(=O)NC4=O)C5=O)c3)c(Cc3ccccc3)c1COC2` (stereo not drawn) [QCA570], for which the tumor regression result in assay [7] is “complete and long-lasting tumor regression”.
